ChEMBL document CHEMBL5376013, “Design, synthesis and biological evaluation of novel morpholinopyrimidine-5-carbonitrile derivatives as dual PI3K/mTOR inhibitors” (RSC Med Chem, 2024)
One block for each compound: values may come before it.

Key:
A498 = assay: Antitumor activity against human A498 cells assessed as growth inhibition at 10 uM relative to control; type: functional; settings: read-out: GI
Summary of the method: (§1)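 After drug addition, plates were incubated 48 h at 37 °C under 5% CO2. Adherent cells were fixed with cold TCA (10% final, 60 min, 4 °C) and suspension cells with 16% final TCA. Staining used 0.4% SRB in 1% acetic acid, solubilized in 10 mM trizma, read at A515. Percent growth was calculated from time-zero, control and treated absorbances.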

UACC-62 = assay: Antitumor activity against human UACC-62 cells assessed as growth inhibition at 10 uM relative to control; type: functional; settings: read-out: GI
Summary of the method: (§2)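 Drug exposure 48 h at 37 °C, 5% CO2. Adherent cells fixed with cold TCA (10% final), suspension cells with TCA (16% final). Stained with 0.4% SRB in 1% acetic acid, dissolved in 10 mM Tris, A515. Growth relative to time-zero and untreated control.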

SR [1] = assay: Induction of apoptosis in human SR cells assessed as late apoptotic cells incubated for 24 hrs by AnnexinV-FITC/propidium iodide staining based flow cytometry (Rvb =0.18%); type: functional
[2] = biological target: Phosphatidylinositol 4,5-bisphosphate 3-kinase catalytic subunit alpha isoform (Homo sapiens, UniProt P42336); assay: Inhibition of PI3Kalpha (unknown origin)
Phosphatidylinositol 4,5-bisphosphate 3-kinase catalytic subunit alpha isoform, sequence (P42336 whole entry, canonical isoform): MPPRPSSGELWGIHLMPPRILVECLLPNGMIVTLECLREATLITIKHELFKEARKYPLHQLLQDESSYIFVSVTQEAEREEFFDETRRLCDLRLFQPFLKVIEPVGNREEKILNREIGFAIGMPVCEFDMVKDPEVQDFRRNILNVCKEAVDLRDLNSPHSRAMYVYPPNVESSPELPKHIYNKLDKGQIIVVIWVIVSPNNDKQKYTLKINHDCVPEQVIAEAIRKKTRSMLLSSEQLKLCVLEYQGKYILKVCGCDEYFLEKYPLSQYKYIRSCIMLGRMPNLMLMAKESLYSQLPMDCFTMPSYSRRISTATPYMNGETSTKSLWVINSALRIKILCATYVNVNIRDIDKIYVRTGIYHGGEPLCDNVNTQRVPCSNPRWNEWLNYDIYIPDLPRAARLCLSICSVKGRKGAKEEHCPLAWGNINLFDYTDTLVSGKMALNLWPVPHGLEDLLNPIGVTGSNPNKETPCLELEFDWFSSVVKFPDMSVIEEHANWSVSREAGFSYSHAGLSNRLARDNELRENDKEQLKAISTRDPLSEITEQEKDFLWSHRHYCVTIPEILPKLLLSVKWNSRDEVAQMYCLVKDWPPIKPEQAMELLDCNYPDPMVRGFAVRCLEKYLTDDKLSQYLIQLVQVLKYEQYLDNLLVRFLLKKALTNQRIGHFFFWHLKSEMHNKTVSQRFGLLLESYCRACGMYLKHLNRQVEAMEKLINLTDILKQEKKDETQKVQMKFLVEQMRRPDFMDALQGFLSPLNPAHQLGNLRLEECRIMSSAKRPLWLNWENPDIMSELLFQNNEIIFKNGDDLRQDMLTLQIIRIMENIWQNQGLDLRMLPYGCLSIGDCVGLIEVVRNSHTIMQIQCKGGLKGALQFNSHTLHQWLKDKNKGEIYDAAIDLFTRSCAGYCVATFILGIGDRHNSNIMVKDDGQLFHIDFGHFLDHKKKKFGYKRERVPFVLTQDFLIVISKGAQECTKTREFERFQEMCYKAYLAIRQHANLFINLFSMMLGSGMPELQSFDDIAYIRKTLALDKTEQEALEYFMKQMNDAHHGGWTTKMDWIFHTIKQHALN
Summary of the method: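 Inhibitor preincubated 10 min before PIP2 substrate in kinase reaction buffer (25 µl final), 1 h reaction. Product detected by competition with biotinylated PIP3 for GRP1, with SA-HRP and TMB colour.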

DU-145 = assay: Antitumor activity against human DU-145 cells assessed as growth inhibition at 10 uM relative to control; type: functional; settings: read-out: GI; summary of the method: as §1
OVCAR-4 = assay: Antitumor activity against human OVCAR-4 cells assessed as growth inhibition at 10 uM relative to control; type: functional; settings: read-out: GI; summary of the method: as §1
PC-3 = assay: Antitumor activity against human PC-3 cells assessed as growth inhibition at 10 uM relative to control; type: functional; settings: read-out: GI; summary of the method: as §1
SF-295 = assay: Antitumor activity against human SF-295 cells assessed as growth inhibition at 10 uM relative to control; type: functional; settings: read-out: GI; summary of the method: as §1
SK-OV-3 = assay: Antitumor activity against human SK-OV-3 cells assessed as growth inhibition at 10 uM relative to control; type: functional; settings: read-out: GI; summary of the method: as §2
TK-10 = assay: Antitumor activity against human TK-10 cells assessed as growth inhibition at 10 uM relative to control; type: functional; settings: read-out: GI; summary of the method: as §2
M14 = assay: Antitumor activity against human M14 cells assessed as growth inhibition at 10 uM relative to control; type: functional; settings: read-out: GI; summary of the method: as §1
SR [3] = assay: Induction of cell cycle arrest in human SR cells assessed as accumulation of cells at pre-G phase incubated for 24 hrs by PI staining based flow cytometry analysis (reference value: 1.39%); type: functional
SR [4] = assay: Induction of cell cycle arrest in human SR cells assessed as cell aggregates incubated for 24 hrs by PI staining based flow cytometry analysis (reference value: 1.47%); type: functional
HOP-92 = assay: Antitumor activity against human HOP-92 cells assessed as growth inhibition at 10 uM relative to control; type: functional; settings: read-out: GI; summary of the method: as §1
ACHN = assay: Antitumor activity against human ACHN cells assessed as growth inhibition at 10 uM relative to control; type: functional; settings: read-out: GI; summary of the method: as §1
NCI/ADR-RES = assay: Antitumor activity against human NCI-ADR-RES cells assessed as growth inhibition at 10 uM relative to control; type: functional; settings: read-out: GI; summary of the method: as §1
[5] = biological target: T1, Serine/threonine-protein kinase mTOR (Homo sapiens, UniProt P42345); assay: Inhibition of mTOR (unknown origin) incubated for 1 hr by ELISA analysis
Summary of the method: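 Glutathione-coated plate loaded with mTOR substrate (1 h, room temperature). mTOR with compound in 2X kinase assay buffer, 30 min at 30 °C, then stop solution. Phospho-p70S6K-T389 detected by primary antibody, then HRP conjugate (1 h each), TMB, A450 with 540 or 595 nm reference.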

[6] = Cytotoxicity against human PCS-800-011 cells assessed as inhibition of cell growth by MTT assay; type: toxicity, cell-based
SR [7] = assay: Induction of cell cycle arrest in human SR cells assessed as cell debris incubated for 24 hrs by PI staining based flow cytometry analysis (reference value: 1.93%); type: functional
SR [8] = assay: Induction of apoptosis in human SR cells assessed as necrotic cells incubated for 24 hrs by AnnexinV-FITC/propidium iodide staining based flow cytometry (Rvb =0.92%); type: functional
UACC-257 = assay: Antitumor activity against human UACC-257 cells assessed as growth inhibition at 10 uM relative to control; type: functional; settings: read-out: GI; summary of the method: as §2
SR [9] = assay: Induction of cell cycle arrest in human SR cells assessed as accumulation of cells at S phase incubated for 24 hrs by PI staining based flow cytometry analysis (reference value: 38.42%); type: functional
SR [10] = assay: Induction of apoptosis in human SR cells assessed as early apoptotic cells incubated for 24 hrs by AnnexinV-FITC/propidium iodide staining based flow cytometry (Rvb =0.29%); type: functional
SR [11] = assay: cells; settings: Homo sapiens
SR [12] = assay: Induction of cell cycle arrest in human SR cells assessed as accumulation of cells at G2/M phase incubated for 24 hrs by PI staining based flow cytometry analysis (reference value: 8.57%); type: functional
SF-268 = assay: Antitumor activity against human SF-268 cells assessed as growth inhibition at 10 uM relative to control; type: functional; settings: read-out: GI; summary of the method: as §1
SR [13] = assay: Induction of cell cycle arrest in human SR cells assessed as accumulation of cells at G1 phase incubated for 24 hrs by PI staining based flow cytometry analysis (reference value: 53.01%); type: functional
[14] = biological target: T1, Serine/threonine-protein kinase mTOR; assay: Inhibition of mTOR in human SR cells by Western blot analysis; type: cell-based

- IC50 [2]: 1270 nM
- IC50 [5]: 2850 nM
- IC50 (SR [11]): 90 nM
SMILES: N#Cc1c(-c2ccc(Cl)cc2)nc(N/N=C/c2cccc(O)c2)nc1N1CCOCC1
- inhibition of growth at 10 µM (A498): 24.9%
- inhibition of growth at 10 µM (UACC-62): < 1%
- Activity (SR [1]): 19.19%
- inhibition of growth at 10 µM (DU-145): 36.6%
- inhibition of growth at 10 µM (OVCAR-4): < 1%
- inhibition of growth at 10 µM (PC-3): 36.2%
- inhibition of growth at 10 µM (SF-295): < 1%
- inhibition of growth at 10 µM (SK-OV-3): < 1%
- inhibition of growth at 10 µM (TK-10): 21%
- inhibition of growth at 10 µM (M14): 33.4%
- Activity (SR [3]): 31.4%
- Activity (SR [4]): 1.61%
- inhibition of growth at 10 µM (HOP-92): 36.7%
- inhibition of growth at 10 µM (ACHN): 39.1%
- inhibition of growth at 10 µM (NCI/ADR-RES): 35.1%
- IC50 [6]: 44500 nM
- Activity (SR [7]): 2.24%
- Activity (SR [8]): 9.61%
- inhibition of growth at 10 µM (UACC-257): < 1%
- Activity (SR [9]): 26.95%
- Activity (SR [10]): 2.61%
- Activity (SR [12]): 33.77%
- inhibition of growth at 10 µM (SF-268): 18.1%
- Activity (SR [13]): 39.28%

- IC50 [2]: 170 nM
- IC50 [14]: 103 nM
- IC50 [5]: 830 nM
- IC50 (SR [11]): 100 nM
SMILES: N#Cc1c(-c2ccc(Cl)cc2)nc(N/N=C/c2cccc(Cl)c2)nc1N1CCOCC1
- inhibition of growth at 10 µM (A498): 57.8%
- inhibition of growth at 10 µM (UACC-62): < 1%
- Activity (SR [1]): 27.96%
- inhibition of growth at 10 µM (DU-145): 24%
- inhibition of growth at 10 µM (OVCAR-4): < 1%
- inhibition of growth at 10 µM (PC-3): 26.5%
- inhibition of growth at 10 µM (SF-295): < 1%
- inhibition of growth at 10 µM (SK-OV-3): < 1%
- inhibition of growth at 10 µM (TK-10): < 1%
- inhibition of growth at 10 µM (M14): 15.4%
- Activity (SR [3]): 44.26%
- Activity (SR [4]): 1.51%
- inhibition of growth at 10 µM (HOP-92): 10.7%
- inhibition of growth at 10 µM (ACHN): 25.7%
- inhibition of growth at 10 µM (NCI/ADR-RES): 10.8%
- IC50 [6]: 17500 nM
- Activity (SR [7]): 1.96%
- Activity (SR [8]): 12.76%
- inhibition of growth at 10 µM (UACC-257): 28.4%
- Activity (SR [9]): 29.41%
- Activity (SR [10]): 3.54%
- Activity (SR [12]): 37.64%
- inhibition of growth at 10 µM (SF-268): < 1%
- Activity (SR [13]): 32.95%
